Our source for the Ki and IC50 values is ChEMBL document CHEMBL1165926, “Synthesis and characterization of potent inhibitors of Trypanosoma cruzi dihydrofolate reductase” (Bioorg Med Chem, 2010).

T1 sequence (Q27793 whole entry): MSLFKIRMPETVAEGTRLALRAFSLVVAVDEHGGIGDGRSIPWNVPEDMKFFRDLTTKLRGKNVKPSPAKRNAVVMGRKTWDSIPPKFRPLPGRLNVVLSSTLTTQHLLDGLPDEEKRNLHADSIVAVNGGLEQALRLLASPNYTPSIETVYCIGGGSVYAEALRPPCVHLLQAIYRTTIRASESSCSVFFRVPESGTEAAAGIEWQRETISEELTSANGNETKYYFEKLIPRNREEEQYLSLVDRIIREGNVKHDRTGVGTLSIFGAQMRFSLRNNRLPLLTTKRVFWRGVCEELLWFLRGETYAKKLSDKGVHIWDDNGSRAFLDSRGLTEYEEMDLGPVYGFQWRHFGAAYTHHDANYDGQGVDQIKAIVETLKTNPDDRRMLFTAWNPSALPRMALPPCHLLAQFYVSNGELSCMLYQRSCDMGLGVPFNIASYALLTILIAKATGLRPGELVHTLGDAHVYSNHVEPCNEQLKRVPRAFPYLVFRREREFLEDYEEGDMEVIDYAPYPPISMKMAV

One assay has as its target T1, Bifunctional dihydrofolate reductase-thymidylate synthase (Trypanosoma cruzi, UniProt Q27793). Briefly: Inhibition of Trypanosoma cruzi DHFR by Lineweaver-Burke plot. The essentials: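 Recombinant bifunctional T. cruzi DHFR-TS; 50 mM Tris-HCl pH 7.0 with DHF, 100 µM NADPH and 0.5–1.0 µg enzyme; initial velocity followed at 340 nm for 30 s at 22.6 °C. Velocities taken at five DHF concentrations for each of three inhibitor concentrations; Ki read from Lineweaver–Burk plots.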
As for `COc1ccc(NCc2ccc3nc(N)nc(N)c3c2)cc1OC`, the affinity, expressed as Ki, was 4.75 nM.

`CCOC(=O)CCCOc1cc(NCc2ccc3nc(N)nc(N)c3c2)ccc1OC` yielded a Ki of 5.68 nM.

In a further assay the target is T2, Dihydrofolate reductase (Homo sapiens, UniProt P00374).
T2 sequence (P00374 whole entry): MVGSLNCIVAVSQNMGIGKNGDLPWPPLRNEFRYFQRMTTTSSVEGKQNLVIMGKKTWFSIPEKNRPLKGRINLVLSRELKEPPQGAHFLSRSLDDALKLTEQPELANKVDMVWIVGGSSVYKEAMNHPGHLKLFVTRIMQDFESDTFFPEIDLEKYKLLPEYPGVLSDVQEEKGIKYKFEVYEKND
The experiment in a line: Inhibition of human DHFR by spectrophotometric assay.
The compound `COc1ccc(NCc2ccc3nc(N)nc(N)c3c2)cc1OC` gave an IC50 of 85.5 nM and a Ki of 11.8 nM.

`CCCN(Cc1ccc2nc(N)nc(N)c2c1)c1ccc(OC)c(OCCCCC(=O)OC)c1` had an IC50 of 1340 nM and a Ki of 188 nM.

Take `COc1ccc(NCc2ccc3nc(N)nc(N)c3c2)cc1OCCCC(=O)O`: half-maximal inhibition (IC50) required 357 nM and the affinity corresponds to a Ki of 49.8 nM.

As to `COC(=O)CCCCOc1cc(NCc2ccc3nc(N)nc(N)c3c2)ccc1OC`, the IC50 was 93.5 nM and the affinity, expressed as Ki, was 13 nM.

As for `COC(=O)c1ccc(COc2cc(NCc3ccc4nc(N)nc(N)c4c3)ccc2OC)cc1`, the IC50 came to 175 nM and the Ki is 24.5 nM.

Consider `CCOC(=O)CCCOc1cc(NCc2ccc3nc(N)nc(N)c3c2)ccc1OC`, for which half-maximal inhibition (IC50) required 68.3 nM and affinity was put at a Ki of 9.6 nM.

The next assay concerns the target T1, Bifunctional dihydrofolate reductase-thymidylate synthase. The experiment in a line: Inhibition of Trypanosoma cruzi DHFR by spectrophotometric assay. In outline: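 Recombinant bifunctional T. cruzi DHFR-TS in 50 mM Tris-HCl pH 7.0 with DHF, 100 µM NADPH and 0.5–1.0 µg enzyme; velocity from absorbance at 340 nm over 30 s at 22.6 °C. IC50 from velocities at several inhibitor concentrations for each of three DHF concentrations, then averaged; Ki calculated from IC50. Triplicates, repeated on different days.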
For the compound `COc1ccc(NCc2ccc3nc(N)nc(N)c3c2)cc1OC`, the IC50 came to 27.1 nM and affinity was put at a Ki of 1.6 nM.

Take `CCCN(Cc1ccc2nc(N)nc(N)c2c1)c1ccc(OC)c(OCCCCC(=O)OC)c1`: inhibition was half-maximal at 422 nM (IC50) and the Ki was 24.9 nM.

In the case of `COc1ccc(NCc2ccc3nc(N)nc(N)c3c2)cc1OCCCC(=O)O`, 61 nM corresponded to half-maximal inhibition (IC50) and the Ki turned out to be 3.6 nM.

For the compound `COC(=O)CCCCOc1cc(NCc2ccc3nc(N)nc(N)c3c2)ccc1OC`, the midpoint of inhibition, the IC50, lay at 27 nM and the affinity, expressed as Ki, was 1.6 nM.

`COC(=O)c1ccc(COc2cc(NCc3ccc4nc(N)nc(N)c4c3)ccc2OC)cc1` came in with an IC50 of 57.5 nM and an inhibition constant Ki of 3.3 nM.

Compound `CCOC(=O)CCCOc1cc(NCc2ccc3nc(N)nc(N)c3c2)ccc1OC` showed an IC50 of 23.8 nM and a Ki of 1.3 nM.

Compound `COc1cc(NCc2ccc3nc(N)nc(N)c3c2C)cc(OC)c1OC` [TRIMETREXATE] yielded an IC50 of 20.2 nM and a Ki of 6.6 nM.
